Experimental findings from ChEMBL document CHEMBL2384907, “Identification of substituted pyrimido[5,4-b]indoles as selective Toll-like receptor 4 ligands” (J Med Chem, 2013) are described below.

The target in test [1] is Toll-like receptor 4 (Homo sapiens) (UniProt O00206). The experiment in a line: Activation of human TLR4 transfected in HEK293 cells assessed as NFkappaB activation after 20 to 24 hrs by SEAP assay. It is filed as cell-based. The gist of the method: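 Human or mouse TLR4 HEK-Blue cells (2.5 × 10^4/well) incubated with graded concentrations for 20–24 h; NFκB-driven SEAP in culture supernatant measured colorimetrically.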

In test [2] the target is T1, Toll-like receptor 4 (Mus musculus) (UniProt Q9QUK6).
T1 sequence (whole entry): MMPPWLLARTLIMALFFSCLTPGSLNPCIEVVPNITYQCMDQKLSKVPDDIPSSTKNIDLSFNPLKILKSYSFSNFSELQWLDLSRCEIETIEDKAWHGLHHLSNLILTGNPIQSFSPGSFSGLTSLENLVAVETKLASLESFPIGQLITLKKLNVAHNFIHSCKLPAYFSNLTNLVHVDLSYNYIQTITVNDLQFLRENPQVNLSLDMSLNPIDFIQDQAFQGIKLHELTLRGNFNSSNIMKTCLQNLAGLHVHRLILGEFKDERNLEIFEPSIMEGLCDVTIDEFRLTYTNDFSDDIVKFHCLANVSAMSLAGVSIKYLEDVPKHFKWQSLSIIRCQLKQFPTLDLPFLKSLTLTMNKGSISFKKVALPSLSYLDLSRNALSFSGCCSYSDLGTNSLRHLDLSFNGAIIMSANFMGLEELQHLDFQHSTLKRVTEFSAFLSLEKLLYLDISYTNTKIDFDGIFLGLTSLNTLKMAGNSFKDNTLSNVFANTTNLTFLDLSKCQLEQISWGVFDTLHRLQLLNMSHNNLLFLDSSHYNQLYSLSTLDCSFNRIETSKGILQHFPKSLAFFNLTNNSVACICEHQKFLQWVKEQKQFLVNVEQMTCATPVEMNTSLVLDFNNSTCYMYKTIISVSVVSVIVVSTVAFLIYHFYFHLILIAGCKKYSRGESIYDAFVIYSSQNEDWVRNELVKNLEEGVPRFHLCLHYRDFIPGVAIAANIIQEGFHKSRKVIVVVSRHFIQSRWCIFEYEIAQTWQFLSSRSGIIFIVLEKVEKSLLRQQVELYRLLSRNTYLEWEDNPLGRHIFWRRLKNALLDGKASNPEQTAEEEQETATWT
The experiment in a line: Activation of mouse TLR4 transfected in HEK293 cells after 18 hrs by SEAP assay relative to N-cyclohexyl-2-(4-oxo-3-phenyl-4,5-dihydro-3H-pyrimido[5,4-b]indol-2-ylthio)acetamide. It is filed as cell-based. The method, boiled down: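 Mouse TLR4 HEK-Blue cells (2.5 × 10^4/well) given titrated doses 312 nM–10 μM for 18 h, 0.5% DMSO vehicle; SEAP at 630 nm. Percent-activity curves, AUC by trapezoid method, normalized to reference hit set at 100. LPS 10 ng/mL control.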

Test [3] addresses Toll-like receptor 4/MD-2/CD14 (Mus musculus) (UniProt Q9QUK6+Q9JHF9+P10810). The experiment in a line: Activation of mouse TLR4/MD-2/CD14 complex in HEK293 cells assessed as NFkappaB activation by SEAP assay in presence of LPS-RS.
The target in test [4] is T2, Toll-like receptor 7 (Homo sapiens) (UniProt Q9NYK1).
T2 sequence (whole entry): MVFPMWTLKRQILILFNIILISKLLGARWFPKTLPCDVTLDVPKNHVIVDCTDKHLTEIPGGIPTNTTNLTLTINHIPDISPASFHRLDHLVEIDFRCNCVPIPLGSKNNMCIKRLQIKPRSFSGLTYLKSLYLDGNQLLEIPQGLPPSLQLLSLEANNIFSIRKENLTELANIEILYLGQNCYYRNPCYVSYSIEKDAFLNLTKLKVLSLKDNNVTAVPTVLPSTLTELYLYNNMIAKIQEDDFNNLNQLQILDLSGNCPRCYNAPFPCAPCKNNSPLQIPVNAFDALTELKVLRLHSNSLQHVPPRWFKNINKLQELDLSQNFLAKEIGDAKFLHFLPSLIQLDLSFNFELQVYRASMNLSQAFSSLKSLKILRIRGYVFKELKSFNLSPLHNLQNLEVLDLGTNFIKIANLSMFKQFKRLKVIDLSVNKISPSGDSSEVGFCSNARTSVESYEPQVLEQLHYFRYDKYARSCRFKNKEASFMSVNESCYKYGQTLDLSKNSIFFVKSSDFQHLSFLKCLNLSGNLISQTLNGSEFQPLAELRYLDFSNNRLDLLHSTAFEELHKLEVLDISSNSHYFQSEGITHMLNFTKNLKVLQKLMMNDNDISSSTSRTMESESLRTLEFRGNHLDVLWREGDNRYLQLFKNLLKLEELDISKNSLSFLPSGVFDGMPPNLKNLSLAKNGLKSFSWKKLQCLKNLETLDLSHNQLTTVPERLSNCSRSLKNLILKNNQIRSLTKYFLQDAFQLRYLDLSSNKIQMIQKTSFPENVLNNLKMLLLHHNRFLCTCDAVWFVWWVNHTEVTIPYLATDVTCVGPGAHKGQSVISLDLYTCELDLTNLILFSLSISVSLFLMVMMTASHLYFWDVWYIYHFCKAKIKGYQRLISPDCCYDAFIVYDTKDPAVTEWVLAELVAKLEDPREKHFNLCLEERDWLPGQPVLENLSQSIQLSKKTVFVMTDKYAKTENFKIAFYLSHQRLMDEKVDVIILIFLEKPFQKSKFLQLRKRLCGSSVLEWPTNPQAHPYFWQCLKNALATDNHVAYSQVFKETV
The experiment in a line: Activation of human TLR7 transfected in HEK293 cells at 10 uM after 20 to 24 hrs by SEAP assay. It is filed as cell-based.

The target in test [5] is Toll-like receptor 5 (Homo sapiens) (UniProt O60602). The experiment in a line: Activation of human TLR5 transfected in HEK293 cells at 10 uM after 20 to 24 hrs by SEAP assay. Type of test: cell-based.

Active and inactive are the calls of the source. The calls are words filed in the database; no cut-off is given here.

Sequence of Toll-like receptor 5 (Homo sapiens) (O60602 whole entry): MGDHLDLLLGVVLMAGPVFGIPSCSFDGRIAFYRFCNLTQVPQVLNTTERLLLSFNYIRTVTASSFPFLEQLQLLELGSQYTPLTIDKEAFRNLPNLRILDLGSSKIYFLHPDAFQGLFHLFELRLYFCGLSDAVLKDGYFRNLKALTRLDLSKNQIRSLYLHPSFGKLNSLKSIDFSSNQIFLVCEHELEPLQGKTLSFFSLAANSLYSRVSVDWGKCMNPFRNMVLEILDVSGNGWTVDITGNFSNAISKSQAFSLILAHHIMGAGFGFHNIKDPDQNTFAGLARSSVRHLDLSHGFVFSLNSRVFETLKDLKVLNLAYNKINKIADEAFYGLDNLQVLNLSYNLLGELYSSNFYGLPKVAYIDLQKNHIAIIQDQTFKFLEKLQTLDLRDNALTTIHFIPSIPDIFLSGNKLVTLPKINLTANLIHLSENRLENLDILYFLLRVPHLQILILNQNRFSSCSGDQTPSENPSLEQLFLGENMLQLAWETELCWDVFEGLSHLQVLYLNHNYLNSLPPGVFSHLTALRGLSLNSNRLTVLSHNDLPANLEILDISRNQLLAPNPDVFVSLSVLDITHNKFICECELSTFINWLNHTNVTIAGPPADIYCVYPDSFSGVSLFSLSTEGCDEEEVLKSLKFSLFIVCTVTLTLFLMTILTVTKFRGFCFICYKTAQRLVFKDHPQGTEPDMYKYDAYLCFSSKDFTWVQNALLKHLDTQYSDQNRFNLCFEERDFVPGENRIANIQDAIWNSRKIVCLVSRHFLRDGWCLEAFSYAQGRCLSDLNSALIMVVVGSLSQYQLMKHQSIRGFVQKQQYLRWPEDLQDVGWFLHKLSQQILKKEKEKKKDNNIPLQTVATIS
Sequence of Toll-like receptor 4 (Homo sapiens) (O00206 whole entry): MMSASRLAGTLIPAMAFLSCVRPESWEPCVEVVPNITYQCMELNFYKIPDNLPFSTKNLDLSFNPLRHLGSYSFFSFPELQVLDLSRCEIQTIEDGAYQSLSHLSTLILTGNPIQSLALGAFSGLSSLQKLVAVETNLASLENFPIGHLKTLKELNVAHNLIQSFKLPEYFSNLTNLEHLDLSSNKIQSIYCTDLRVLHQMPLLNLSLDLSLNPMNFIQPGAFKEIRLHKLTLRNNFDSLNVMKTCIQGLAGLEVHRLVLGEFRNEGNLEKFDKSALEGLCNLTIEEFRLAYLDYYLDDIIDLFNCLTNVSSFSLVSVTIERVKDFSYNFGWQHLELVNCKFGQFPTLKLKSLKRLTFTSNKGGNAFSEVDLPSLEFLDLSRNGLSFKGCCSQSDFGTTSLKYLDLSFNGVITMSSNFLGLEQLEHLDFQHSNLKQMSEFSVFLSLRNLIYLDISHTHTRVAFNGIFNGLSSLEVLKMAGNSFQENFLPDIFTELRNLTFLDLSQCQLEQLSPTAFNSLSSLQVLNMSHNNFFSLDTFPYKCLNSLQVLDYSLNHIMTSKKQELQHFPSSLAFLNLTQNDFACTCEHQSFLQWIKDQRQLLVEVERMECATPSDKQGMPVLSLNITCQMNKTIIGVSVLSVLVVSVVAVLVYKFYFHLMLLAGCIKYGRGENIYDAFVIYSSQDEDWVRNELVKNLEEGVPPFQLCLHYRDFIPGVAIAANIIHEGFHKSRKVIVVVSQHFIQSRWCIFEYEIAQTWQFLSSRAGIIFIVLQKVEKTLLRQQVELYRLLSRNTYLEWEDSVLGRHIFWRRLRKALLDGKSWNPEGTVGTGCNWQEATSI

Regarding `O=C(CSc1nc2c([nH]c3ccccc32)c(=O)n1-c1ccccc1)NC1CCCCC1`, the Activity entry was “Dose-dependent effect” in test [1], 100% in test [2] and “Dose-dependent effect” in test [3]. Besides, the outcome in test [4] and in test [5] was inactive.
